Results from ChEMBL document CHEMBL5247671, “Design and Synthesis of Pyrazole-Based Macrocyclic Kinase Inhibitors Targeting BMPR2” (ACS Med Chem Lett, 2023).
Values joined by “and” are separate entries in the source; they are usually repeats but may differ in a detail not shown here. Equal entries are not always repeated.

Key:
[1] = target: T1, Bone morphogenetic protein receptor type-2 (Homo sapiens, UniProt Q13873); test: Inhibition of BMPR2 (unknown origin) assessed as dissociation constant by ITC assay
T1 sequence (Q13873 whole entry): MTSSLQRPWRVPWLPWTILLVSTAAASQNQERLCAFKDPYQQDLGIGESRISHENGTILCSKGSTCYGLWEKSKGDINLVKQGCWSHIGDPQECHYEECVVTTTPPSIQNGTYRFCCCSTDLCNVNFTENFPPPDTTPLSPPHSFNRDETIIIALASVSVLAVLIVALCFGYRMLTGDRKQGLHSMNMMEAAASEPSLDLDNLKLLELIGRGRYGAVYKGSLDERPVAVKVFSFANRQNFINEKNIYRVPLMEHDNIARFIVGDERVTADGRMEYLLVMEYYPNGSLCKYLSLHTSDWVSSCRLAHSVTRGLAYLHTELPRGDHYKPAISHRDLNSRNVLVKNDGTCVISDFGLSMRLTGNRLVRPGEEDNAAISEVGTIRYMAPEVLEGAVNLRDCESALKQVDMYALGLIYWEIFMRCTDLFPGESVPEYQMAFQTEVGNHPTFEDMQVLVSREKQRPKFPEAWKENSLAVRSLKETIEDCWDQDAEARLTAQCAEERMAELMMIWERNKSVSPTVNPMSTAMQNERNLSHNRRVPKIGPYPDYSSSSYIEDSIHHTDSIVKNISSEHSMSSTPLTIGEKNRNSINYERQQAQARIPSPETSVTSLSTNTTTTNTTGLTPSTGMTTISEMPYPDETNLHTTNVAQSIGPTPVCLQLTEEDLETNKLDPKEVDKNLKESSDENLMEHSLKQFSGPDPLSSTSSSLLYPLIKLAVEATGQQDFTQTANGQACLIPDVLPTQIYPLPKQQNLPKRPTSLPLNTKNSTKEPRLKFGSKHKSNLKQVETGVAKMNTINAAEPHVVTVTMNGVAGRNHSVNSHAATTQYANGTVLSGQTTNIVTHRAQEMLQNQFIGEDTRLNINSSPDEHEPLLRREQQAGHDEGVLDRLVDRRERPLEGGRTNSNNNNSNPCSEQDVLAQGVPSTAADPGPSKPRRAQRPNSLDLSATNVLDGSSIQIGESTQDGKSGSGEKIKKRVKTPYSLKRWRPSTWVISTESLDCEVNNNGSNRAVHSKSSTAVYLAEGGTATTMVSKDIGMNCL
In short: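 Binding measured by isothermal titration calorimetry against the recombinant BMPR2 kinase domain. Thermodynamic binding parameters, including the dissociation constant, were derived from the titration data.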

[2] = target: BMP-2-inducible protein kinase (Homo sapiens) (UniProt Q9NSY1); test: Binding affinity to recombinant BMP2K (unknown origin) assessed as change in melting temperature at 10 uM by DSF assay
In short: (§1)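 Differential scanning fluorimetry on an in-house panel of 90 recombinant kinases. Stabilization is read as the shift in melting temperature (ΔTm) relative to ligand-free protein. Staurosporine served as the positive control, and binding was also compared against its ΔTm.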

[3] = target: Cyclin-dependent kinase 2 (Homo sapiens) (UniProt P24941); test: Binding affinity to recombinant CDK2 (unknown origin) assessed as change in melting temperature at 10 uM by DSF assay; in short: as §1
[4] = target: Serine/threonine-protein kinase 24 (Homo sapiens) (UniProt Q9Y6E0); test: Inhibition of recombinant MST3 (unknown origin) at 10 uM by DSF assay relative to staurosporine; in short: as §1
[5] = target: T2, Tyrosine-protein kinase Mer (Homo sapiens) (UniProt Q12866); test: Inhibition of recombinant MERTK (unknown origin) at 10 uM by DSF assay relative to staurosporine; in short: as §1
T2 sequence (whole entry): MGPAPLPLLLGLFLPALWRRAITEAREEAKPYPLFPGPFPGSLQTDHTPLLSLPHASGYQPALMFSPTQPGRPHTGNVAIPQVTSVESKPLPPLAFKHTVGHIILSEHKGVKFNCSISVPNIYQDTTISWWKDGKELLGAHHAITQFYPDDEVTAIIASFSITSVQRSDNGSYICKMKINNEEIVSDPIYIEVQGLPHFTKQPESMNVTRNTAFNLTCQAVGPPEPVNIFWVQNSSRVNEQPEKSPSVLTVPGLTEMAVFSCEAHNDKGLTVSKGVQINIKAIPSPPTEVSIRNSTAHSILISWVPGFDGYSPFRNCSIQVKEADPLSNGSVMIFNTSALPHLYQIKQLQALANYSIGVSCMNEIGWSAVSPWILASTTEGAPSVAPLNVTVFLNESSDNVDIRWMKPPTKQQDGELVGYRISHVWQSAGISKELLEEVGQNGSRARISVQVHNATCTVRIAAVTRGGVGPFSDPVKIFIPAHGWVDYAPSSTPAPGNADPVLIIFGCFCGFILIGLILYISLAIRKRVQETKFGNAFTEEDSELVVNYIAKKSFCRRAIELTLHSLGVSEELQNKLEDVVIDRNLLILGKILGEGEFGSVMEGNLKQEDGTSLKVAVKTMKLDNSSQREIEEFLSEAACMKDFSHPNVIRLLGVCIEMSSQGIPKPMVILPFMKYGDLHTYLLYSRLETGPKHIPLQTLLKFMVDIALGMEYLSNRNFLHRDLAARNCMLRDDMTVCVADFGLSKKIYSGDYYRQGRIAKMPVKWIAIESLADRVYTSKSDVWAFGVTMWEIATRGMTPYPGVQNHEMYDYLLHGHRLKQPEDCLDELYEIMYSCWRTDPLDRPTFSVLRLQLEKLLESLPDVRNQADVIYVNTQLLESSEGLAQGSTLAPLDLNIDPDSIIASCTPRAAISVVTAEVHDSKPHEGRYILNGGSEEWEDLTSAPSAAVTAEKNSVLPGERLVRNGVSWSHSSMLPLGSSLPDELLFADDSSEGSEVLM

[6] = target: Mitogen-activated protein kinase 8 (Homo sapiens) (UniProt P45983); test: Inhibition of JNK1 (unknown origin) assessed as residual activity at 1 uM by Kinomescan assay relative to staurosporine
Chain of Mitogen-activated protein kinase 8 (Homo sapiens) (P45983 whole entry): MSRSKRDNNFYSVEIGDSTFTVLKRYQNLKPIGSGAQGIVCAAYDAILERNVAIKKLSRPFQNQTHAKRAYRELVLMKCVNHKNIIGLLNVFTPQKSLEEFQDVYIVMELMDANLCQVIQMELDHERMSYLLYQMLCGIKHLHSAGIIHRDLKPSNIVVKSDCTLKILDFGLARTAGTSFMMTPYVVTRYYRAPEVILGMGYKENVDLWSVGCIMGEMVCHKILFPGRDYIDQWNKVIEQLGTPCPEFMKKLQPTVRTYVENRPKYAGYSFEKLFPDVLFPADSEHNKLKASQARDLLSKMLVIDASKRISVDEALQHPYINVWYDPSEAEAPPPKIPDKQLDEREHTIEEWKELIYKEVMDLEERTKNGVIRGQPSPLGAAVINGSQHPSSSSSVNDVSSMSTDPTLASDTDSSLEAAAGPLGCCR

Chain of BMP-2-inducible protein kinase (Homo sapiens) (Q9NSY1 whole entry, looked up): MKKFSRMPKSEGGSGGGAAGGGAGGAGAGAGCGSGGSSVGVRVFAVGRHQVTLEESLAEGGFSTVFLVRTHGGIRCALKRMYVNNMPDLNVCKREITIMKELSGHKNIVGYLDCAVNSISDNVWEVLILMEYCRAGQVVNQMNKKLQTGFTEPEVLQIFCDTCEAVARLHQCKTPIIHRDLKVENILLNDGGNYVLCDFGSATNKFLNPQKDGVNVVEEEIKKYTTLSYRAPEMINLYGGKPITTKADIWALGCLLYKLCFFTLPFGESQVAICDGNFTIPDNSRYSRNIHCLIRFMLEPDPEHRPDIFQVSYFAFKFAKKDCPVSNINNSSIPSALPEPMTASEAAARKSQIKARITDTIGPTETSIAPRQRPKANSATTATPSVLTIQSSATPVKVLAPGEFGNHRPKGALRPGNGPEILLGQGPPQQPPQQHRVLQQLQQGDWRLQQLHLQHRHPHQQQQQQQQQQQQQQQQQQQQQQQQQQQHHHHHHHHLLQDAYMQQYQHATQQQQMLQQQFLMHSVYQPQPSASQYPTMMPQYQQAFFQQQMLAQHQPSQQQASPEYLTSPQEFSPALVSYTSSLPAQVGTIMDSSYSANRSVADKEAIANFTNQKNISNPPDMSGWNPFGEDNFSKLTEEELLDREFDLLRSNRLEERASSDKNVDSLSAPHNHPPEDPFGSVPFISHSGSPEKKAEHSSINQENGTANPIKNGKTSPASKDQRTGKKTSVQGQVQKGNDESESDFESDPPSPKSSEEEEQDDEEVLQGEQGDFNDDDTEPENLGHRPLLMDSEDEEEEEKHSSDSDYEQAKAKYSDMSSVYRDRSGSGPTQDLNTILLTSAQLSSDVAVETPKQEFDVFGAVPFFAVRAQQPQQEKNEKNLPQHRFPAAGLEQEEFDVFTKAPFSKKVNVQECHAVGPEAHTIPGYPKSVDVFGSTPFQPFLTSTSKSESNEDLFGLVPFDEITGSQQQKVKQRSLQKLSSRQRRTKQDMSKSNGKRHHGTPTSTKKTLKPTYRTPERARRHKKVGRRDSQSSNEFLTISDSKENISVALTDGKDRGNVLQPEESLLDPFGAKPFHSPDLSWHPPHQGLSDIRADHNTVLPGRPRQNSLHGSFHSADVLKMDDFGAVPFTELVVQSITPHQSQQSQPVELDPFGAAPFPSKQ
Chain of Serine/threonine-protein kinase 24 (Homo sapiens) (Q9Y6E0 whole entry, looked up): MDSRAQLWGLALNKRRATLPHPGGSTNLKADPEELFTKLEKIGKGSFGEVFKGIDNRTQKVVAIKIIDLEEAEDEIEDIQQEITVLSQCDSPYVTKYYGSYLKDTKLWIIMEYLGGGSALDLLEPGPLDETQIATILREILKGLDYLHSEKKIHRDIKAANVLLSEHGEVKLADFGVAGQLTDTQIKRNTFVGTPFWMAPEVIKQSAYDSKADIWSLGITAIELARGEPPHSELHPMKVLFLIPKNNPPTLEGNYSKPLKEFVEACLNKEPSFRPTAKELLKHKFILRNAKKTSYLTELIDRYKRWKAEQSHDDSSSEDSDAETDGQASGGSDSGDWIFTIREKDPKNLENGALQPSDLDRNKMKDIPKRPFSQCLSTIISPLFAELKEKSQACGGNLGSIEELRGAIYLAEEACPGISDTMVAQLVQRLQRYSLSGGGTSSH

- Kd [1]: 83.5 nM
- ΔTm [2]: 5.8 °C and 5.3 °C
- ΔTm [3]: 3.3 °C
- inhibition [4]: 44%
- inhibition [5]: 48%
- Activity [6]: 27%
Compound: O=C1NCCc2ccc(cc2)Nc2nccc(n2)Nc2cc1[nH]n2
